Experimental data published in ChEMBL document CHEMBL4699492, “Discovery of Novel Pyrazolo[3,4-b] Pyridine Derivatives with Dual Activities of Vascular Remodeling Inhibition and Vasodilation for the Treatment of Pulmonary Arterial Hypertension” (J Med Chem, 2020).

tested on: Aorta; experiment: Vasodilating activity in Sprague-Dawley rat aortic rings assessed as reduction in phenylephrine-induced contractions at 1 uM relative to control; assay type: functional; settings: not given
In short: (§1)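 Thoracic aorta from male SD rats (250-280 g) anesthetized with chloral hydrate, cut into 4 mm rings. Rings held in Krebs-Henseleit at 37 °C gassed with 95% O2/5% CO2, under 2 g resting tension, equilibrated 60 min, and precontracted with 10^-7 M phenylephrine. Cumulative concentrations of 3×10^-9 to 10^-6 M (final) applied. Percent relaxation of the initial contraction taken at 1 µM, and EC50 derived.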

SMILES	Emax at 1 µM [%]
Cc1nn(-c2ccccc2)c2nc(OCc3ccccc3F)c(-c3nc(N)c(N4CCOC4=O)c(N)n3)cc12	19.7
Cc1nn(-c2ccccc2)c2nc(OCc3ccccc3)c(-c3nc(N)cc(N)n3)cc12	20.4
COC(=O)Nc1c(N)nc(-c2cc3c(C)nn(-c4ccccc4)c3nc2OCc2ccccc2F)nc1N	31.4
Cc1cccc(COc2nc3c(cc2-c2nc(N)cc(N)n2)c(C)nn3-c2ccccc2)c1	48.4
CC(=O)Nc1c(N)nc(-c2cc3c(C)nn(-c4ccccc4)c3nc2OCc2ccccc2F)nc1N	51.1
Cc1nn(-c2ccccc2)c2nc(OCc3ccccc3F)c(-c3nc(N)cc(N)n3)cc12	41.3

tested on: not listed separately; experiment: Antiproliferative activity against HLF1 cells assessed as reduction in TGFbeta-induced cell proliferation measured after 48 hrs by CCK8 assay; assay type: functional, cell-based; settings: Homo sapiens, HLF1, 48 h
In short: (§2)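 HPASMCs grown in high-glucose D-MEM with 20% FBS and HLF1 in D-MEM/F-12 (1:1) with 10% FBS. Cells stimulated with TGF-β (10 ng/mL) at 37 °C, 5% CO2, then exposed to a concentration range for 48 h. CCK-8 added for 4 h and absorbance read at 490 nm. IC50 derived from the curves.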

SMILES	IC50 [µM]
Cc1nn(-c2ccccc2)c2nc(OCc3ccccc3F)c(-c3nc(N)c(N4CCOC4=O)c(N)n3)cc12	49.7
Cc1nn(-c2ccccc2)c2nc(OCc3ccccc3)c(-c3nc(N)cc(N)n3)cc12	52.8
COC(=O)Nc1c(N)nc(-c2cc3c(C)nn(-c4ccccc4)c3nc2OCc2ccccc2F)nc1N	> 100
Cc1cccc(COc2nc3c(cc2-c2nc(N)cc(N)n2)c(C)nn3-c2ccccc2)c1	41.9
CC(=O)Nc1c(N)nc(-c2cc3c(C)nn(-c4ccccc4)c3nc2OCc2ccccc2F)nc1N	> 100
Cc1nn(-c2ccccc2)c2nc(OCc3ccccc3F)c(-c3nc(N)cc(N)n3)cc12	55.6

tested on: Aorta; experiment: Vasodilating activity in Sprague-Dawley rat aortic rings assessed as reduction in phenylephrine-induced contractions; assay type: functional, tissue-based; settings: not given; in short: as §1

SMILES	EC50 [µM]
Cc1nn(-c2ccccc2)c2nc(OCc3ccccc3F)c(-c3nc(N)c(N4CCOC4=O)c(N)n3)cc12	> 100
Cc1nn(-c2ccccc2)c2nc(OCc3ccccc3)c(-c3nc(N)cc(N)n3)cc12	10.8
COC(=O)Nc1c(N)nc(-c2cc3c(C)nn(-c4ccccc4)c3nc2OCc2ccccc2F)nc1N	5.8
Cc1cccc(COc2nc3c(cc2-c2nc(N)cc(N)n2)c(C)nn3-c2ccccc2)c1	0.99
CC(=O)Nc1c(N)nc(-c2cc3c(C)nn(-c4ccccc4)c3nc2OCc2ccccc2F)nc1N	0.93
Cc1nn(-c2ccccc2)c2nc(OCc3ccccc3F)c(-c3nc(N)cc(N)n3)cc12	2.2

tested on: not listed separately; experiment: Antiproliferative activity against HPASMC assessed as reduction in TGFbeta-induced cell proliferation measured after 48 hrs by CCK8 assay; assay type: functional, tissue-based; settings: Homo sapiens, Pulmonary Artery Smooth Muscle Cells; in short: as §2

SMILES	IC50 [µM]
Cc1nn(-c2ccccc2)c2nc(OCc3ccccc3F)c(-c3nc(N)c(N4CCOC4=O)c(N)n3)cc12	24.7
Cc1nn(-c2ccccc2)c2nc(OCc3ccccc3)c(-c3nc(N)cc(N)n3)cc12	67.4
COC(=O)Nc1c(N)nc(-c2cc3c(C)nn(-c4ccccc4)c3nc2OCc2ccccc2F)nc1N	25.5
Cc1cccc(COc2nc3c(cc2-c2nc(N)cc(N)n2)c(C)nn3-c2ccccc2)c1	32
CC(=O)Nc1c(N)nc(-c2cc3c(C)nn(-c4ccccc4)c3nc2OCc2ccccc2F)nc1N	34.9
Cc1nn(-c2ccccc2)c2nc(OCc3ccccc3F)c(-c3nc(N)cc(N)n3)cc12	59.3
